Measured values published in ChEMBL document CHEMBL4308835, “Fluorine-Substituted Pyrrolo[2,3- d]Pyrimidine Analogues with Tumor Targeting via Cellular Uptake by Folate Receptor α and the Proton-Coupled Folate Transporter and Inhibition of de Novo Purine Nucleotide Biosynthesis” (J Med Chem, 2018).
The source made the active and inactive calls. No cut-off for these calls is given here.

Columns and labels:
A2780 = assay: Antiproliferative activity against human A2780 cells after 96 hrs by Cell-Titer Blue assay; type: functional, cell-based; details: A2780, 96 h
[1] = target: T1, Proton-coupled folate transporter (Homo sapiens) (UniProt Q96NT5); assay: Inhibition of human PCFT expressed in Chinese hamster R2/PCFT4 cells assessed as reduction in [3H]MTX uptake at pH 5.5 at 1 to 10 uM measured over 2 mins; type: cell-based
T1 sequence (whole entry): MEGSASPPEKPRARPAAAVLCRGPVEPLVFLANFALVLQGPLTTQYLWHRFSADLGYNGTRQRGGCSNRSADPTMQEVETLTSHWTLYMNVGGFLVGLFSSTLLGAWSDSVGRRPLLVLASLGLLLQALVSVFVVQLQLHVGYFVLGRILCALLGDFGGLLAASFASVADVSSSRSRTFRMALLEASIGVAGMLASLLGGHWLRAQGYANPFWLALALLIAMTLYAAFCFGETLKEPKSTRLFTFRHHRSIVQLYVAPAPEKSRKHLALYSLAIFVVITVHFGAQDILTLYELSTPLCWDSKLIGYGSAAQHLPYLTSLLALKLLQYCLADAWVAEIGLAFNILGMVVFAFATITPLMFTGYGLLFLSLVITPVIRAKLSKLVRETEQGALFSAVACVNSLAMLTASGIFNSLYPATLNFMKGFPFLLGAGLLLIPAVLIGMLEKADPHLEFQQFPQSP

[2] = target: T2, Proton-coupled folate transporter (Homo sapiens, UniProt Q96NT5); assay: Inhibition of human PCFT expressed in Chinese hamster R2/PCFT4 cells assessed as reduction in [3H]MTX uptake at pH 5.5 measured over 2 mins by Dixon plot analysis; type: cell-based
T2 sequence (Q96NT5 whole entry): T1 sequence (whole entry)
Outline: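 Competitor concentrations ranged from 0.05 to 0.5 μM. Ki was obtained by Dixon plot. Mean ± SE of four independent experiments.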

[3] = target: T1, Proton-coupled folate transporter (Homo sapiens); assay: Inhibition of human PCFT expressed in Chinese hamster R2/PCFT4 cells assessed as reduction in [3H]MTX uptake at pH 5.5 at 10 uM measured over 2 mins relative to control; type: cell-based
IGROV-1 [4] = assay: Antiproliferative activity against wild type human IGROV1 cells after 96 hrs by Cell-Titer Blue assay; type: functional, cell-based; details: IGROV-1, 96 h
[5] = target: T3, Reduced folate transporter (Homo sapiens) (UniProt P41440); assay: Inhibition of human RFC2 expressed in human HeLa R1-11 cells assessed as reduction in [3H]MTX uptake at pH 7.2 at 10 uM measured over 2 mins relative to control; type: cell-based
T3 sequence (whole entry): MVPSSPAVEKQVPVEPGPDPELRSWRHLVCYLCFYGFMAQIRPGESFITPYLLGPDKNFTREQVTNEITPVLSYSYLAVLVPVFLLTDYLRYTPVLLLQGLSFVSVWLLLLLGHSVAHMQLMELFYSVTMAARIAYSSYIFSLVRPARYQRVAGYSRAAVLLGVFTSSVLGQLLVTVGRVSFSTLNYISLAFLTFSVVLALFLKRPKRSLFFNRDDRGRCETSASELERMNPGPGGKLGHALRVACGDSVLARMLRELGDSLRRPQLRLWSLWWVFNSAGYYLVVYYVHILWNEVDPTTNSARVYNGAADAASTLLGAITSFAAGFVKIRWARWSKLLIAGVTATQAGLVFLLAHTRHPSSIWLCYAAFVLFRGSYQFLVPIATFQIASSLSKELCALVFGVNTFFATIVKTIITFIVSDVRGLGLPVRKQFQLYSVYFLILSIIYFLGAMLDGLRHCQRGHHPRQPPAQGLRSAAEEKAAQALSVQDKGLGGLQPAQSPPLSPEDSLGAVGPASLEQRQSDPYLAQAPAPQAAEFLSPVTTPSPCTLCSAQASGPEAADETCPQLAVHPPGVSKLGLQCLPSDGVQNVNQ

IGROV-1 [6] = assay: Antiproliferative activity against FRalpha […] human IGROV1 KD4 cells after 96 hrs by Cell-Titer Blue assay; type: functional, cell-based; details: IGROV-1, 96 h
[7] = target: T1, Proton-coupled folate transporter (Homo sapiens); assay: Inhibition of human PCFT expressed in Chinese hamster R2/PCFT4 cells assessed as reduction in [3H]MTX uptake at pH 5.5 at 1 uM measured over 2 mins relative to control; type: cell-based
[8] = target: Folate receptor alpha (Homo sapiens) (UniProt P15328); assay: Displacement of [3H]folic acid from human FRalpha expressed in Chinese hamster RT16 cells at 10 to 1000 nM after 15 mins; type: cell-based
Outline: (§1)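 RT16 (FRα) or D4 (FRβ) CHO cells at ~80% confluence were washed with PBS at 4 °C, then with pH 3.5 acetate buffer to strip bound folate, then HEPES-buffered saline pH 7.4. Cells were incubated with 50 nM [³H]folic acid plus competitor (10–1000 nM) for 15 min at 4 °C, washed, and solubilized in NaOH. Bound radioactivity was normalized to protein.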

IGROV-1 [9] = assay: Antiproliferative activity against human IGROV1 cells harboring non targeted control shRNA sequence after 96 hrs by Cell-Titer Blue assay; type: functional, cell-based; details: IGROV-1, 96 h
IGROV-1 [10] = assay: Antiproliferative activity against FRalpha […] human IGROV1 KD10 cells after 96 hrs by Cell-Titer Blue assay; type: functional, cell-based; details: IGROV-1, 96 h
[11] = target: T3, Reduced folate transporter (Homo sapiens); assay: Inhibition of human RFC2 expressed in human HeLa R1-11 cells assessed as reduction in [3H]MTX uptake at pH 7.2 at 1 uM measured over 2 mins relative to control; type: cell-based
[12] = target: T4, Trifunctional purine biosynthetic protein adenosine-3 (Homo sapiens, UniProt P22102); assay: Inhibition of GARFTase in human IGROV1 cells assessed as decrease in incorporation of [14C(U)glycine into [14C]formyl GAR formation after 24 hrs; type: cell-based
T4 sequence (P22102 whole entry): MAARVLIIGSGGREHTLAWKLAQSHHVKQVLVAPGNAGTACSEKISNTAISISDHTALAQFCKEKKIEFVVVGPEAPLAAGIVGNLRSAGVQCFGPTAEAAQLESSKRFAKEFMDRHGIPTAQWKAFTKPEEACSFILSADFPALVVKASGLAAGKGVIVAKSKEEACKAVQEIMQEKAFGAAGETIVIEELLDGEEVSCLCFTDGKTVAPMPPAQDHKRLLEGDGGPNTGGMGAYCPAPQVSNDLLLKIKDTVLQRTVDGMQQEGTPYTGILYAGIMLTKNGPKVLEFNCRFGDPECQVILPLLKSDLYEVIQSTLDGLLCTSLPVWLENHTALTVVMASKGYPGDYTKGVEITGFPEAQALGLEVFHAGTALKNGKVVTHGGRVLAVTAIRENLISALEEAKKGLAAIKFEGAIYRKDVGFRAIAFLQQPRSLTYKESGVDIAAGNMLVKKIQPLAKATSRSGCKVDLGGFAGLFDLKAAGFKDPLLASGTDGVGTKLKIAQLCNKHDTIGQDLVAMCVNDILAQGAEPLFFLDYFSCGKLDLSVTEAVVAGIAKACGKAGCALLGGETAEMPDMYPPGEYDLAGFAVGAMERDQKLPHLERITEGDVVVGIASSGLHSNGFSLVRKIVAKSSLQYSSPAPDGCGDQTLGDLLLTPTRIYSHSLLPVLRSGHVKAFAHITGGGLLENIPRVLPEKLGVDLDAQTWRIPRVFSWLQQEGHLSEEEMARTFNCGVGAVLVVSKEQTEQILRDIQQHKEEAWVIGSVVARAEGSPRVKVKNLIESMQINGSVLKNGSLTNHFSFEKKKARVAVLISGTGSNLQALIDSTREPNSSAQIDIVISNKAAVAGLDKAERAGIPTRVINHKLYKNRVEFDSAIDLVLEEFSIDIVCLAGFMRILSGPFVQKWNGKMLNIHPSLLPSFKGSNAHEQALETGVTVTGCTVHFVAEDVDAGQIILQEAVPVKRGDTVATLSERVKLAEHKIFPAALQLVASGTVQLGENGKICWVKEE

[13] = target: Folate receptor beta (Homo sapiens) (UniProt P14207); assay: Displacement of [3H]folic acid from human FRbeta expressed in Chinese hamster D4 cells at 10 to 1000 nM after 15 mins; type: cell-based; outline: as §1
[14] = Antiproliferative activity in Chinese hamster R2 cells deficient in RFC, PCFT, and FRalpha assessed as reduction in cell growth after 96 hrs by Cell-Titer Blue assay; type: cell-based; details: Cricetulus griseus, R2, 96 h
[15] = target: T3, Reduced folate transporter (Homo sapiens); assay: Inhibition of human RFC2 expressed in human HeLa R1-11 cells assessed as reduction in [3H]MTX uptake at pH 7.2 at 10 uM measured over 2 mins relative to control
IGROV-1 [16] = assay: Antiproliferative activity against human IGROV1 cells at 1 to 1000 nM in presence of 60 uM adenosine after 96 hrs by Cell-Titer Blue assay; type: functional, cell-based
Outline: (§2)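 IGROV1 cells, 2000/well, in folate-free RPMI 1640 with 10% dialyzed FBS, L-glutamine, 25 nM LCV. A range of drug concentrations was given with thymidine (10 μM), adenosine (60 μM) or AICA (320 μM) added. After 96 h, proliferation was measured by Cell-Titer Blue fluorescence. At least triplicate experiments.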

IGROV-1 [17] = assay: Antiproliferative activity against human IGROV1 cells at 1 to 1000 nM in presence of 320 uM AICA after 96 hrs by Cell-Titer Blue assay; type: functional, cell-based; outline: as §2
IGROV-1 [18] = assay: Antiproliferative activity against human IGROV1 cells at 1 to 1000 nM in presence of 10 uM thymidine after 96 hrs by Cell-Titer Blue assay; type: functional, cell-based; outline: as §2

Folate receptor alpha (Homo sapiens), sequence (P15328 25-234 limits assumed): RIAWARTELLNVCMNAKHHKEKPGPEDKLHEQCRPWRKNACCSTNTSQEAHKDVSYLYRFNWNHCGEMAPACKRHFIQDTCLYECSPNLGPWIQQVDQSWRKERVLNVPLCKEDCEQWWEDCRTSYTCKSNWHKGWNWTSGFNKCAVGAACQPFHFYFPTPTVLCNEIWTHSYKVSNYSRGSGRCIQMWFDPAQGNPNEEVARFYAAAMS
Folate receptor beta (Homo sapiens), sequence (P14207 17-230 limits assumed): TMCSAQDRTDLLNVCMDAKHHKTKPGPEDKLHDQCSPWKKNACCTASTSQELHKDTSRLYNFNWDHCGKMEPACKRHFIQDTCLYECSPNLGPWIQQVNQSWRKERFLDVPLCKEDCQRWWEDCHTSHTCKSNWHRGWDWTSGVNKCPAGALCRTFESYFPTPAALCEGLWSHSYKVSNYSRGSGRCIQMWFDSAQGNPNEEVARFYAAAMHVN

IC50 (A2780) | inhibition [1] | Ki [2] | inhibition [3] | inhibition [5] | inhibition [7] | inhibition [8] | inhibition [11] | IC50 [12] | inhibition [13] | inhibition [15] | Compound | IC50 (IGROV-1 [4]) | IC50 (IGROV-1 [6]) | IC50 (IGROV-1 [9]) | IC50 (IGROV-1 [10]) | IC50 [14] | Activity (IGROV-1 [16]) | Activity (IGROV-1 [17]) | Activity (IGROV-1 [18])
5.42 nM | Active | 240 nM | Active | inactive | Active | Active | inactive | – | – | – | Nc1nc2[nH]c(CCCCc3ccc(C(=O)N[C@@H](CCC(=O)O)C(=O)O)nc3)cc2c(=O)[nH]1 | 1.87 nM | 64.1 nM | 1.55 nM | 30.5 nM | – | – | – | –
7.6 nM | Active | 70 nM | 90 to 95% | < 30% | 60 to 85% | Active | – | 1.2 nM | Active | < 30% | Nc1nc2[nH]c(CCCc3csc(C(=O)N[C@@H](CCC(=O)O)C(=O)O)c3F)cc2c(=O)[nH]1 | 6.92 nM | 85.6 nM | 5.61 nM | 42.2 nM | 20.5 nM | – | – | –
– | – | – | 90 to 95% | inactive | 60 to 85% | Active | inactive | 2 nM | – | – | Nc1nc2[nH]c(CCCCc3cnc(C(=O)N[C@@H](CCC(=O)O)C(=O)O)c(F)c3)cc2c(=O)[nH]1 | – | > 1000 nM | – | > 1000 nM | > 1000 nM | inactive | inactive | Active
– | Active | – | Active | inactive | Active | – | inactive | – | – | – | Nc1nc(N)c2nc(CNc3ccc(C(=O)N[C@@H](CCCNC(=O)c4ccccc4C(=O)O)C(=O)O)cc3)cnc2n1 | – | – | – | – | – | – | – | –
